# Results reported in PubChem BioAssay AID588575 (Sanford-Burnham Center for Chemical Genomics, 2011).
# Calls of active or inactive are those of the source.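 Rule for the calls: active = IC50 at or below 20 µM; inactive = the rest.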
# Molecular target: Bcl-2-like protein 10 (Homo sapiens) (UniProt Q9HD36)
# Experiment: small molecules blocking Bcl-B/Bim BH3 binding – biochemical, fluorescence polarization, GST-Bcl-B, FITC-Bim, SAR follow-up (AID 588575)
# Conditions: GST-Bcl-B / FITC-Bim peptide
# Procedure, shortened: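 Assay system: purified GST-Bcl-B fusion, E. coli-expressed, missing ~20-residue C-terminal transmembrane segment. Buffer or medium: HEPES-KOH pH 7.5 buffer with Tween-20 and TCEP. Dosing: 10 concentrations, 2-fold steps. Times: Protein–compound preincubation 20 min, 4 °C, probe binding 10 min, RT. Measured by: fluorescence polarization at 485/530 nm. Evaluation: IC50 from sigmoidal dose-response curve fit.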
# Chain of Bcl-2-like protein 10 (Homo sapiens) (Q9HD36 whole entry, looked up): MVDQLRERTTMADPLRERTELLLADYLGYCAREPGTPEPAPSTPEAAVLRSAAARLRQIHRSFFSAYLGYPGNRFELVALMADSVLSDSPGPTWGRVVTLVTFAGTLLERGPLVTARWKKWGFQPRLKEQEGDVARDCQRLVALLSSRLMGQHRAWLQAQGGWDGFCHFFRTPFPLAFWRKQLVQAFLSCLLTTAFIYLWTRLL
row,IC50,Compound
1,> 20 µM (inactive),COc1ccc2c(c1)-c1c(c(=O)n(Cc3ccc(Cl)cc3)c3nncn13)C1(CCCC1)C2
2,> 20 µM (inactive),COc1ccc2c(c1)-c1c(c(=O)n(Cc3ccc(Cl)cc3)c3nncn13)C(C)(C)C2
3,> 20 µM (inactive),COc1ccc2c(c1)-c1c(c(=O)n(Cc3ccc(Cl)cc3)c3nnnn13)C(C)(C)C2
4,0.6 µM,Cc1ccc2c(c1)-c1c(c(=O)n(Cc3ccc(F)cc3)c3nncn13)C1(CCCCC1)C2
5,3.4 µM,O=c1c2c(n3cnnc3n1Cc1ccc(Cl)cc1)-c1ccccc1CC21CCCC1
6,2.11 µM,O=c1c2c(n3nnnc3n1Cc1ccc(Cl)cc1)-c1ccccc1CC21CCCC1
7,> 20 µM (inactive),COc1ccc2c(c1)-c1c(c(=O)n(Cc3ccc(F)cc3)c3nncn13)C(C)(C)C2
8,> 20 µM (inactive),CC1CC(=O)C2=C(C1)Nc1ncnn1C2c1cccnc1 (stereo not drawn)
9,> 20 µM (inactive),O=c1c2c(-c3ccccc3)n3ncnc3nc2ccn1-c1ccccc1
10,> 20 µM (inactive),O=C1CCCC2=C1C(c1cc(Br)ccc1F)n1ncnc1N2 (stereo not drawn)
11,> 20 µM (inactive),Cc1ccc2c(c1)-c1c(c(=O)n(Cc3ccc(Cl)cc3)c3nncn13)C1(CCCCC1)C2
12,> 20 µM (inactive),COc1ccc2c(c1)-c1c(c(=O)n(Cc3ccc(F)cc3)c3nnnn13)C(C)(C)C2
13,> 20 µM (inactive),COc1ccc2c(c1)-c1c(c(=O)n(Cc3ccc(Cl)cc3)c3nnnn13)C1(CCCC1)C2
14,8.14 µM,Cc1ccc2c(c1)-c1c(c(=O)n(Cc3ccc(F)cc3)c3nnnn13)C1(CCCCC1)C2
15,> 20 µM (inactive),Cc1ccc2c(c1)-c1c(c(=O)n(Cc3ccc(Cl)cc3)c3nnnn13)C1(CCCCC1)C2
16,> 20 µM (inactive),O=c1c2c(n3nnnc3n1Cc1ccccc1)-c1cc(F)ccc1CC21CCCC1
17,> 20 µM (inactive),O=C1CC(c2ccc(F)cc2)CC2=C1C(c1cccc(Cl)c1)n1ncnc1N2 (stereo not drawn)
18,> 20 µM (inactive),O=C1CC(c2ccccc2F)c2c(n3ncnc3[nH]c2=O)N1 (stereo not drawn)
19,1.56 µM,O=c1c2c(n3nnnc3n1Cc1ccc(F)cc1)-c1ccccc1CC21CCCC1
20,0.775 µM,O=c1c2c(n3nnnc3n1Cc1ccccc1)-c1cc(F)ccc1CC21CCCCC1

# Further lines, the molecule ahead of its results:
row,Compound,IC50
1,CC1(C)Cc2ccccc2-c2nc3nn[nH]n3c(=O)c21,> 20 µM (inactive)
2,O=c1c2c(n3cnnc3n1C1CCCCC1)-c1ccccc1CC21CCCCC1,> 20 µM (inactive)
3,Cn1c(NCCO)nc2c(c1=O)C1(CCCCC1)Cc1ccccc1-2,> 20 µM (inactive)
4,O=c1c2c(nc3[nH]ncn13)-c1ccccc1CC21CCCC1,> 20 µM (inactive)
5,O=c1[nH]c(CN2CCOCC2)nc2c1C1(CCCC1)Cc1ccccc1-2,> 20 µM (inactive)
6,COc1ccc2c(c1)-c1c(c(=O)n(Cc3ccccc3)c3nncn13)C(C)(C)C2,> 20 µM (inactive)
7,Cc1ccc2c(c1)-c1c(c(=O)n(Cc3ccccc3)c3nnnn13)C1(CCCCC1)C2,13.6 µM
8,Cc1ccc2c(c1)-c1c(c(=O)n(Cc3ccccc3)c3nnnn13)C(C)(C)C2,5.77 µM
9,O=c1c2c(nc3n1CCS3)-c1ccccc1CC21CCCCC1,> 20 µM (inactive)
10,COc1ccc2c(c1)-c1c(c(=O)n(Cc3ccccc3)c3nncn13)C1(CCCC1)C2,> 20 µM (inactive)
11,O=c1c2cnc3ncnn3c2ccn1CCc1cnc[nH]1,> 20 µM (inactive)
12,O=c1c2c(n3cnnc3n1Cc1ccccc1)-c1ccccc1CC21CCCCC1,> 20 µM (inactive)
13,O=c1c2ccccc2nc2n1C1(CCCC1)Cc1ccccc1-2,> 20 µM (inactive)
14,Cc1ccc2c(c1)-c1c(c(=O)n(Cc3ccccc3)c3nncn13)C(C)(C)C2,> 20 µM (inactive)
15,Cn1c(=O)c2c(n3cnnc13)-c1ccccc1CC21CCCC1,> 20 µM (inactive)
16,CC1(C)CC(n2c(=S)[nH]c3c(c2=O)C2(CCCC2)Cc2ccccc2-3)CCO1 (stereo not drawn),> 20 µM (inactive)
17,O=c1c2c(n3nnnc3n1Cc1ccccc1)-c1ccccc1CC21CCCCC1,4.15 µM
18,COc1ccc(Cn2c(=O)c3c(n4cnnc24)-c2cc(C)ccc2CC3(C)C)cc1,8.29 µM
19,O=c1c2c(n3nnnc3n1Cc1ccccc1)-c1ccccc1CC21CCCC1,3.34 µM

row,Compound,IC50
1,c1ccc(OCc2nc3c4c(ncn3n2)-c2ccccc2CC42CCCC2)cc1,> 20 µM (inactive)
2,O=c1c2c(n3cnnc3n1Cc1ccccc1)-c1ccccc1CC21CCCC1,5.19 µM
3,CC1(C)Cc2ccccc2-c2c1c(=O)n(Cc1ccccc1)c1nncn21,> 20 µM (inactive)
4,O=c1c2cnc3nc(-c4ccccc4)nn3c2ccn1CCc1cnc[nH]1,> 20 µM (inactive)
5,O=c1c2ccccc2nc2n1C1(CCCCC1)Cc1ccccc1-2,> 20 µM (inactive)
6,C=C(C)Cn1c(=O)c2c(n3cnnc13)-c1ccccc1CC21CCCC1,> 20 µM (inactive)
7,Cn1c(=S)[nH]c2c(c1=O)C1(CCCCC1)Cc1ccccc1-2,> 20 µM (inactive)
8,O=c1[nH]c(NCCCO)nc2c1C1(CCCCC1)Cc1ccccc1-2,> 20 µM (inactive)
9,COc1ccc(Cn2c(=O)c3c(n4nnnc24)-c2cc(C)ccc2CC3(C)C)cc1,3.94 µM
10,O=c1c2c(-c3ccccc3)n3ncnc3nc2ccn1-n1cnnc1,> 20 µM (inactive)
11,Cc1ccc2c(c1)-c1c(c(=O)n(Cc3ccccc3)c3nncn13)C1(CCCCC1)C2,4.92 µM
12,C=C(C)Cn1c(=O)c2c(n3nnnc13)-c1ccccc1CC21CCCC1,> 20 µM (inactive)
13,CC1(C)Cc2ccccc2-c2c1c(=O)n(Cc1ccccc1)c1nnnn21,> 20 µM (inactive)
14,O=c1c2c(n3nnnc3n1-c1ccccc1)-c1ccccc1CC21CCCC1,> 20 µM (inactive)
15,COc1ccc2c(c1)-c1c(c(=O)n(Cc3ccccc3)c3nnnn13)C(C)(C)C2,4.03 µM
16,COc1ccc2c(c1)-c1c(c(=O)n(Cc3ccccc3)c3nnnn13)C1(CCCC1)C2,> 20 µM (inactive)
17,O=c1[nH]c(CN2CCCC2)nc2c1C1(CCCC1)Cc1ccccc1-2,> 20 µM (inactive)
18,COc1ccc(Cn2c(=O)c3c(n4nnnc24)-c2ccccc2CC32CCCC2)cc1,0.386 µM
19,O=c1c2c(nc3[nH]ncn13)-c1ccccc1CC21CCCCC1,> 20 µM (inactive)
